Results taken from ChEMBL document CHEMBL1147233, “Chemistry and structure-activity relationship of HIV-1 integrase inhibitor integracide B and related natural products” (J Nat Prod, 2003).
pIC50: −log10 of the molar value.

Columns and labels:
[1] = target: T1, Human immunodeficiency virus type 1 integrase (Human immunodeficiency virus 1, UniProt Q7ZJM1); assay: Inhibition of recombinant HIV1 integrase using unprocessed donor DNA by coupled assay
Procedure, shortened: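 Unprocessed donor DNA and inhibitor incubated with recombinant integrase together for 30 min, then target DNA added; strand-transfer product measured. Final DMSO 10%. IC50 from serial 2-fold dilutions in duplicate or triplicate; values without error limits are the average of these.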

[2] = target: T1, Human immunodeficiency virus type 1 integrase; assay: Inhibition of recombinant HIV1 integrase using preprocessed donor DNA treated after washing excess enzyme by strand transfer assay
Procedure, shortened: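 Integrase preincubated with preprocessed donor DNA, unbound enzyme washed off, then target DNA and inhibitor added together. Strand transfer product measured. Final DMSO 10%. IC50 from serial 2-fold dilutions run in duplicate or triplicate; values without error limits are the average of these.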

[3] = Inhibition of DNAse
[4] = target: Type II restriction enzyme EcoRI (Escherichia coli, UniProt P00642); assay: Inhibition of Escherichia coli ECOR1
Type II restriction enzyme EcoRI, sequence (P00642 whole entry): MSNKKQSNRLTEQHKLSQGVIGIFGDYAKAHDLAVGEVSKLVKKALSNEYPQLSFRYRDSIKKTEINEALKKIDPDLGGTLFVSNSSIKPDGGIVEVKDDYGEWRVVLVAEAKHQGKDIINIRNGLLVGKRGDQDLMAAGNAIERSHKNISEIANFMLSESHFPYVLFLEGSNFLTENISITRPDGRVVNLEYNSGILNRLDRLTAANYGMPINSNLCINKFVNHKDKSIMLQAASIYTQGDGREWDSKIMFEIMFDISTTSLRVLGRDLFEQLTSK

T1 sequence (Q7ZJM1 whole entry): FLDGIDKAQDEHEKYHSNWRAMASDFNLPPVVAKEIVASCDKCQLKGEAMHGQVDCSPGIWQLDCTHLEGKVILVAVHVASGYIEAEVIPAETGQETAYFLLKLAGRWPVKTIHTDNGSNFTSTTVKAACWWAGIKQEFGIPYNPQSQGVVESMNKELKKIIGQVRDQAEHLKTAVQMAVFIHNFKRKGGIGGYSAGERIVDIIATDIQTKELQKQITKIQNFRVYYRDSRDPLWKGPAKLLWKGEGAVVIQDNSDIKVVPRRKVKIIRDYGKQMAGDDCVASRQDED

pIC50 [1]	pIC50 [2]	pIC50 [3]	pIC50 [4]	Structure (SMILES)
< 4.30	< 4.30	< 4.30	< 4.30	C=C(CC[C@@H](C)[C@H]1CC=C2C3=C([C@@H](O)[C@H](OC(C)=O)[C@@]21C)[C@@]1(C)C[C@@H](OC(=O)CCC(=O)OC)[C@H](O)C(C)(C)[C@@H]1CC3)C(C)C
< 4.30	< 4.30	< 4.30	< 4.30	C=C(CC[C@@H](C)[C@H]1CC=C2C3=C([C@@H](O)[C@H](OC(C)=O)[C@@]21C)[C@@]1(C)C[C@@H](OC(=O)CNC(=O)OCC2c4ccccc4-c4ccccc42)[C@H](O)C(C)(C)[C@@H]1CC3)C(C)C
< 4.30	< 4.30	< 4.30	< 4.30	C=C(CC[C@@H](C)[C@H]1CC=C2C3=C([C@@H](O)[C@H](OC(C)=O)[C@@]21C)[C@@]1(C)C[C@@H](OC(=O)CNC(=O)OCC2c4ccccc4-c4ccccc42)[C@H](OC(=O)CNC(=O)OCC2c4ccccc4-c4ccccc42)C(C)(C)[C@@H]1CC3)C(C)C
< 4.30	< 4.30	< 4.30	< 4.30	C=C(CC[C@@H](C)[C@H]1CC=C2C3=C([C@@H](O)[C@H](OC(C)=O)[C@@]21C)[C@@]1(C)C[C@@H](OC(=O)CNC(=O)OC(C)(C)C)[C@H](OC(=O)CNC(=O)OC(C)(C)C)C(C)(C)[C@@H]1CC3)C(C)C
< 4.30	< 4.30	< 4.30	< 4.30	C=C(CC[C@@H](C)[C@H]1CC=C2C3=C([C@@H](O)[C@H](OC(C)=O)[C@@]21C)[C@@]1(C)C[C@@H](O)[C@H](OC(=O)CCC(=O)OC)C(C)(C)[C@@H]1CC3)C(C)C
< 4.16	< 4.16	< 4.30	< 4.30	C=C(CC[C@@H](C)[C@H]1CC=C2C3=C([C@@H](O)[C@H](OC(C)=O)[C@@]21C)[C@@]1(C)C[C@@H](OC(=O)c2ccccc2)[C@H](OC(=O)c2ccccc2)C(C)(C)[C@@H]1CC3)C(C)C
5.51	5.32	< 4.30	< 4.30	C=C(CC[C@@H](C)[C@H]1CC=C2C3=C([C@@H](O)[C@H](OC(C)=O)[C@@]21C)[C@@]1(C)CC[C@H](OS(=O)(=O)O)C(C)(C)[C@@H]1CC3)C(C)C
< 4.30	< 4.30	< 4.30	< 4.30	C=C(CC[C@@H](C)[C@H]1CC=C2C3=C([C@@H](O)[C@H](OC(C)=O)[C@@]21C)[C@@]1(C)C[C@@H](OC(=O)CNC(=O)OC(C)(C)C)[C@H](O)C(C)(C)[C@@H]1CC3)C(C)C
4.12	< 4.00	< 4.30	< 4.30	C=C(CC[C@@H](C)[C@H]1CC=C2C3=C(C(=O)[C@H](OC(C)=O)[C@@]21C)[C@@]1(C)C[C@@H](O)[C@H](O)C(C)(C)[C@@H]1CC3)C(C)C
4.30	< 4.00	< 4.30	< 4.30	C=C(CC[C@@H](C)[C@H]1C[C@H](OC)c2c3c(cc(C)c21)[C@@]1(C)C[C@@H](O)[C@H](O)C(C)(C)[C@@H]1CC3)C(C)C
4.30	< 4.00	< 4.30	< 4.30	C=C(CC[C@@H](C)[C@H]1C[C@@H](OC)c2c3c(cc(C)c21)[C@@]1(C)C[C@@H](O)[C@H](O)C(C)(C)[C@@H]1CC3)C(C)C
4.60	4.40	< 4.30	< 4.30	C=C(CC[C@@H](C)[C@H]1CC(=O)C2=C3CC[C@H]4C(C)(C)[C@@H](O)[C@H](O)C[C@]4(C)C3=C[C@H](OC(C)=O)[C@@]21C)C(C)C
< 4.30	< 4.30	< 4.30	< 4.30	C=C(CC[C@@H](C)[C@H]1CC=C2C3=C([C@@H](O)[C@H](OC(C)=O)[C@@]21C)[C@@]1(C)C[C@@H]2O[C@@H]2C(C)(C)[C@@H]1CC3)C(C)C
4.15	< 4.00	< 4.30	< 4.30	COC(=O)C[C@@](C)(O)CC(=O)O[C@@H]1C[C@]2(C)C3=C(CC[C@H]2C(C)(C)C1=O)[C@]1(C)CC[C@H]([C@H](C)CCC(O)C(C)(C)O)[C@@]1(C)CC3 (stereo not given in full)
4.64	< 4.30	< 4.30	< 4.30	C=C(CC[C@@H](C)[C@H]1CC=C2C3=C([C@@H](O)[C@H](OC(C)=O)[C@@]21C)[C@@]1(C)C[C@@H](OC(=O)CN)[C@H](O)C(C)(C)[C@@H]1CC3)C(C)C
< 4.10	< 4.10	< 4.30	< 4.30	C=C(CC[C@@H](C)[C@H]1CC=C2C3=C([C@@H](O)[C@H](OC(C)=O)[C@@]21C)[C@@]1(C)C[C@@H](OCOC)[C@H](O)C(C)(C)[C@@H]1CC3)C(C)C
< 4.10	< 4.10	< 4.30	< 4.30	C=C(CC[C@@H](C)[C@H]1CC=C2C3=C([C@@H](O)[C@H](OC(C)=O)[C@@]21C)[C@@]1(C)C[C@@H](O)[C@H](OCOC)C(C)(C)[C@@H]1CC3)C(C)C
5.10	< 4.30	< 4.30	< 4.30	C=C(CC[C@@H](C)[C@H]1CC=C2C3=C([C@@H](O)[C@H](OC(C)=O)[C@@]21C)[C@@]1(C)C[C@@H](OC(=O)CCC(=O)NO)[C@H](O)C(C)(C)[C@@H]1CC3)C(C)C
< 4.10	< 4.10	< 4.30	< 4.30	C=C(CC[C@@H](C)[C@H]1CC=C2C3=C([C@@H](O)[C@H](OC(C)=O)[C@@]21C)[C@@]1(C)C[C@@H](O)[C@H](OC(=O)c2ccccc2)C(C)(C)[C@@H]1CC3)C(C)C
< 4.30	< 4.30	< 4.30	< 4.30	C=C(CC[C@@H](C)[C@H]1CC=C2C3=C([C@@H](OC(C)=O)[C@H](OC(C)=O)[C@@]21C)[C@@]1(C)C[C@@H](OC(C)=O)[C@H](OC(C)=O)C(C)(C)[C@@H]1CC3)C(C)C
< 4.10	< 4.10	< 4.30	< 4.30	C=C(CC[C@@H](C)[C@H]1CC=C2C3=C([C@@H](O)[C@H](OC(C)=O)[C@@]21C)[C@@]1(C)C[C@@H](OC(=O)c2ccccc2)[C@H](O)C(C)(C)[C@@H]1CC3)C(C)C
< 4.10	< 4.10	< 4.30	< 4.30	C=C(CC[C@@H](C)[C@H]1CC=C2C3=C([C@@H](O)[C@H](OC(C)=O)[C@@]21C)[C@@]1(C)C[C@@H](OCOC)[C@H](OCOC)C(C)(C)[C@@H]1CC3)C(C)C

Structure (SMILES)	pIC50 [1]	pIC50 [2]	pIC50 [3]	pIC50 [4]
C=C(CC[C@@H](C)[C@H]1CC=C2C3=C([C@@H](O)[C@H](OC(C)=O)[C@@]21C)[C@@]1(C)C[C@@H](OC(=O)CN)[C@H](OC(=O)CN)C(C)(C)[C@@H]1CC3)C(C)C	5.77	4.94	4.33	< 4.30
C=C(CC[C@@H](C)[C@H]1CC=C2C3=C([C@@H](O)[C@H](OC(C)=O)[C@@]21C)[C@@]1(C)C[C@H]2OC(C)(C)O[C@@H]2C(C)(C)[C@@H]1CC3)C(C)C	< 4.30	< 4.30	< 4.30	< 4.30
C=C(CC[C@@H](C)[C@H]1CC=C2C3=C([C@@H](O)[C@H](O)[C@@]21C)[C@@]1(C)C[C@@H](O)[C@H](O)C(C)(C)[C@@H]1CC3)C(C)C	4.32	< 4.30	< 4.30	< 4.30
